Assay outcomes as filed in PubChem.
An excerpt weighted towards active compounds, which were near 2.8% of everything screened.
NPY Y1 blocker: NPY-Y1 receptor antagonists, primary screen, cell-based; HEK293-CNG Y1 cells, membrane potential fluorescence; NPY at EC95, then isoproterenol; inhibition, % at 3.6 µM; 200,000 compounds, 1% hits; AID 1040, 2008;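 active means inhibition above the campaign mean inhibition of all tested compounds plus 3 SD, cut at about 20% in these data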
Target sequence (P25929 whole entry, looked up): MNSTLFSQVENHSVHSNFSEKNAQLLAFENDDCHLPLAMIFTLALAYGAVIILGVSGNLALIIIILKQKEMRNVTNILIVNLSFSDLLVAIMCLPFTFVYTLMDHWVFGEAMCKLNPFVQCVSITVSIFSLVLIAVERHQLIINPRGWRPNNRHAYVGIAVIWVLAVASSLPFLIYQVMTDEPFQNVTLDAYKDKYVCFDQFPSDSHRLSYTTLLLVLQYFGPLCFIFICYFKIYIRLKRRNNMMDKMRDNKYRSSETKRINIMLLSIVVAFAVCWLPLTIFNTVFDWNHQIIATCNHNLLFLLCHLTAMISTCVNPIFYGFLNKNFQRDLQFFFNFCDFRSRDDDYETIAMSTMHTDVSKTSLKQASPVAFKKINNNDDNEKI
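System: HEK293 cells with Y1 receptor plus CNG channel / Probe or stimulus: NPY 25 nM then isoproterenol 1 µM plus Ro 20-1724 25 µM / Compound: one concentration, 3.6 µM, in 0.4% DMSO / Schedule: compound incubation 1 h at room temperature, readout 45 min post-stimulation / Measured by: membrane potential fluorescence / Read-out: % inhibition of NPY effect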
NPY-Y2 PAM-ag: NPY-Y2 potentiators or agonists, primary screen, cell-based | cells expressing NPY-Y2, potentiator/agonist read-out | activation, % at 3.6 µM | 220,000 compounds, 0.45% hits; in the data active means activation above about 27%;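 further: cells stimulated with NPY near EC25 plus isoproterenol at EC100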
NPY-Y1 PAM-ag: NPY-Y1 receptor potentiators or agonists, primary screen, cell-based. 220,000 compounds, 0.37% hits. activation, % at 3.6 µM. Neuropeptide Y receptor type 1 (Homo sapiens), P25929. AID 1304, 2008. NPY-Y1 expressing cells, potentiator/agonist activation; in the data active means activation above about 33%, passing the limit was not always enough;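 further: cells stimulated with NPY at EC10 then isoproterenol at EC100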
NPY-Y2 antag: NPY-Y2 receptor antagonists, primary screen, cell-based | AID 793, 2007 | 140,000 compounds, 0.99% hits | inhibition, % at 2.7 µM | NPY-Y2 expressing cells, antagonist mode | Neuropeptide Y receptor type 2 (Homo sapiens), P49146; in the data active means inhibition above about 17%
PGE2 EP2 inh: human EP2 receptor antagonists, primary screen, TR-FRET cAMP, C6 glioma cells | C6 glioma cells expressing human EP2; cells stimulated with saturating PGE2 | inhibition, % at 25 µM | 260,000 compounds, 0.52% hits;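 active means percent inhibition above 40 after rounding to a whole number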;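 further: rat C6 glioma host cells with rolipram phosphodiesterase inhibitor present; the protocol text gives 20 µM as final concentration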
Target sequence (P43116 whole entry, looked up): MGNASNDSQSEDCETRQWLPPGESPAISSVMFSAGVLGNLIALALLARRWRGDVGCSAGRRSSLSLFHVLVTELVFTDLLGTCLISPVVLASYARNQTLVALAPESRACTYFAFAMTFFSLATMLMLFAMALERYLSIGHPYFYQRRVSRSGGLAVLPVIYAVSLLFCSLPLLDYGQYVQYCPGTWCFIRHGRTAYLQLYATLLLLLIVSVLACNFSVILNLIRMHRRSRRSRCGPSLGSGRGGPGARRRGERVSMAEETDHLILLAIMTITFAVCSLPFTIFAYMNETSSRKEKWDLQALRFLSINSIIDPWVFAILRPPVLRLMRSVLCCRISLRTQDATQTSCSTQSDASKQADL
EP2 modulator: EP2 receptor modulators, cAMP readout, primary screen, cell-based, HTRF cAMP, PGE2 stimulation; Prostaglandin E2 receptor EP2 subtype (Homo sapiens), P43116; EP2-expressing cells, cAMP HTRF FRET, PGE2 co-stimulation; induction, % at 25 µM; 260,000 compounds, 0.83% hits;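 active means compounds whose cAMP rise, as percent of the full-agonist control response, exceeds 60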;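 further: rat C6 glioma line stably carrying human EP2 under a CMV promoter; the protocol text gives 20 µM as final concentration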
NPY-Y2 pot conf: NPY-Y2 potentiators or agonists, confirmation, cell-based; shares compounds with NPY-Y2 PAM-ag; cell-based NPY-Y2 potentiator/agonist assay; activation, % at 3.6 µM; 450 compounds, 20% hits; AID 1539, 2009; in the data active means activation above about 33%
NPY-Y1 potentiator: NPY-Y1 potentiators or agonists, counter-screen for NPY-Y2 potentiator project, cell-based, fluorescence; shares compounds with NPY-Y2 PAM-ag; Y1 HEK293-CNG cells, membrane potential fluorescence; activation, % at 3.6 µM; 450 compounds, 20% hits; AID 1651, 2009; in the data active means activation above about 45%;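 further: cells stimulated with submaximal NPY then isoproterenol with phosphodiesterase inhibitor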
NPY-Y1 agonist 2: NPY-Y1 direct agonists, selectivity assay for NPY-Y2 potentiator project, cell-based, fluorescence; shares compounds with NPY-Y2 PAM-ag; 450 compounds, 37% hits; activation, % at 3.6 µM; HEK293 Y1-CNGC, membrane potential fluorescence, agonism; AID 1702, 2009;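 active means activation above the mean of DMSO-only control wells plus 3 SD, cut at about 18% in these data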;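 further: cells stimulated with 1 µM isoproterenol plus the PDE inhibitor Ro 20-1724; Y1 agonists lower the membrane potential dye signal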
CNGC inhibitor: CNGC cAMP sensor activity inhibitors, counter-screen for NPY-Y2 potentiator project, cell-based, HEK293-CNG parental, membrane potential fluorescence | isoproterenol cAMP | 450 compounds, 32% hits | AID 1703, 2009 | inhibition, % at 3.6 µM | shares compounds with NPY-Y2 PAM-ag;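 active means inhibition above the control-well mean plus 3 SD of those wells, cut at about 22% in these data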
Y2 agonist ctr: NPY-Y2 direct agonists, counter-screen for NPY-Y2 potentiator project, cell-based, fluorescence; shares compounds with NPY-Y2 PAM-ag; HEK293 Y2/CNGC cells, membrane potential fluorescence, agonist mode; activation, % at 3.6 µM; 450 compounds, 56% hits;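 active means activation above the mean of solvent-only control wells plus 3 SD, cut at about 10% in these data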;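 further: cells stimulated by isoproterenol with no NPY added so direct agonism is tested; agonism lowers probe fluorescence through less cAMP and CNG channel opening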
Numbers stand for hits; – = inactive; · = no result shown.

SMILES	NPY Y1 blocker	NPY-Y2 PAM-ag	NPY-Y1 PAM-ag	NPY-Y2 antag	PGE2 EP2 inh	EP2 modulator	NPY-Y2 pot conf	NPY-Y1 potentiator	NPY-Y1 agonist 2	CNGC inhibitor	Y2 agonist ctr
CCOCCCNC(=O)CN1C(=O)[C@@H]2CCCN2C(=O)c2ccccc21	·	·	·	·	–	–	·	·	·	·	·
CCN1C(=O)/C(=C2/C=Cc3ccccc3N2CC)SC1=S	–	33	–	·	–	–	39	48	43	36	48
Cc1ccc(NC(=O)c2nc3ncccn3n2)cc1	·	·	·	·	–	–	·	·	·	·	·
CNS(=O)(=O)c1ccc2c(c1)n(C)c(=O)n2C	·	·	·	·	–	–	·	·	·	·	·
CCCC(=O)Nc1ccc(NC(=O)Cc2ccccc2)cn1	–	–	–	–	–	–	·	·	·	·	·
CC[N+]1(CCOc2ccc(C34CC5CC(CC(C5)C3)C4)cc2)CCOCC1	·	·	·	·	–	–	·	·	·	·	·
O=C(O)CCC/C=C\C[C@@H]1[C@@H](/C=C/[C@H](O)C2Cc3ccccc3C2)[C@@H](F)C[C@@H]1O	·	·	·	·	–	–	·	·	·	·	·
COc1ccc(Cn2c(O)c(C=Nc3ccccc3C(=O)O)c3ccccc3c2=O)cc1	·	54.1	–	·	–	–	–	–	28.4	–	27.1
CC(=O)Nc1ccc(-c2cc3ccccc3o2)cc1	–	28.6	–	–	–	–	–	–	–	–	12.9
O=C(CCl)N=c1sccn1Cc1cccc2ccccc12	–	27	–	·	–	–	–	–	–	–	–
COc1nc(C)nc(NC(=O)COc2ccc(Cl)cc2C)n1	·	·	·	·	–	–	·	·	·	·	·
COc1ccc(-n2c(C)cc(C(=O)COC(=O)Cn3cnc4ccccc43)c2C)cc1	–	37.7	–	–	–	–	–	–	–	–	–
C#CC(=O)N(c1ccc(OC)cc1OC)C(C(=O)NC1CCCC1)c1cccs1 (configuration not stated)	–	35.0	–	·	–	–	–	–	–	48.1	21.4
O=C(Nc1nc(-c2ccccc2)cs1)c1ccccc1NS(=O)(=O)c1ccc(F)cc1	–	46.1	–	–	–	–	–	–	–	–	–
O=C(COc1ccccc1)N1CCN(C(=O)c2cccc3ccccc23)CC1	·	·	·	·	–	–	·	·	·	·	·
Cc1nn(CCC(=O)N2CCCc3c(Cl)cc(Cl)c(O)c32)c(C)c1C	·	·	·	·	–	–	·	·	·	·	·
Cc1ccnc(NC(c2ccncc2)c2c(C)[nH]c3ccccc23)c1 (configuration not stated)	–	–	–	–	–	–	·	·	·	·	·
N#C/C(=C\Nc1ccccc1O)c1nc2ccccc2o1	–	30.6	–	–	54.2	–	–	–	28.6	34.2	18.3
Fc1ccccc1CSc1nnc(-c2cnccn2)n1Cc1ccco1	–	–	–	–	·	–	·	·	·	·	·
Cc1n[nH]c(C)c1N=Nc1ccc(Br)cc1	–	30.7	–	·	–	–	–	–	–	–	–
Cc1c([N+](=O)[O-])c(C(=O)Sc2ccc(Br)cc2)nn1C	·	44.0	–	·	–	–	–	–	–	–	15.7
O=C(O)c1cccc2c1C(=O)c1ccccc1C2=O	–	–	–	·	–	–	·	·	·	·	·
Cc1ccccc1Nc1c(-c2ccncc2)nc2ccc(Br)cn12	–	47.5	–	–	–	–	71.4	76.3	57.6	52.9	69.7
CN(Cc1ccccc1)C(=O)COC(=O)c1cc(NS(=O)(=O)c2cccs2)ccc1O	–	35.2	–	·	–	–	–	–	–	–	–
O=C(O)CC1(CC(=O)Nc2ccccc2N2CCOCC2)CCCC1	·	59	–	·	–	–	–	–	–	–	–
SMILES	NPY Y1 blocker	NPY-Y2 PAM-ag	NPY-Y1 PAM-ag	NPY-Y2 antag	PGE2 EP2 inh	EP2 modulator	NPY-Y2 pot conf	NPY-Y1 potentiator	NPY-Y1 agonist 2	CNGC inhibitor	Y2 agonist ctr
CC(C)OC(=O)CCC/C=C\C[C@@H]1[C@@H](CC[C@@H](O)CCc2ccccc2)[C@H](O)C[C@@H]1O	–	–	–	·	–	·	·	·	·	·	·
CCOC(=O)Cn1c(=O)oc2cc(S(=O)(=O)Nc3ccc(F)cc3)ccc21	–	35.8	–	–	–	–	–	–	21.8	33.0	11.7
CCOC(=O)C1=C(C)OC(N)=C(C#N)C1c1cc(OC)c(OC)cc1Br (configuration not stated)	·	·	·	·	–	–	·	·	·	·	·
CCNC(=O)C1CCN(S(=O)(=O)c2cc(Cl)ccc2Cl)CC1	·	·	·	·	–	–	·	·	·	·	·
Cc1c(C(=O)O)[nH]c2ccc([N+](=O)[O-])cc12	–	30.4	–	·	–	–	–	–	38.8	–	31.4
C=C(C)CN(CC)C(=O)CC1C(=O)NCCN1CC(C)(C)C (configuration not stated)	·	51.1	–	·	–	–	–	–	–	–	–
Cc1[nH]c2ccccc2c1C(Nc1nccs1)c1ccncc1 (configuration not stated)	–	27	–	–	–	–	–	–	–	–	–
COc1ccc(C2=CC(=O)N(Nc3ccccc3)C2=O)cc1	–	–	–	·	–	–	·	·	·	·	·
CC(C)NC[C@@H](O)c1ccc(O)c(O)c1	–	52	–	–	–	80	54	51	73	57	54
Cc1ccnc(NC(=O)C(C)(C)Oc2ccc(Cl)cc2)n1	·	·	·	·	–	–	·	·	·	·	·
Fc1ccc(Nc2c(-c3ccco3)nc3ccccn23)cc1	–	32.4	–	–	–	–	–	–	17.5	–	22.4
